The test system of data set [1] is Liver microsome. Kind of data set: Effect on mitochondrial transmembrane potential in Wistar Han rat liver mitochondria energized with succinate assessed as ADP depolarization at 0.133 ug/mg of protein (reference value: 34.7 +/- 1.4 mV). In kind it is functional.
Data set [2] has as its system Liver microsome. Put plainly: Effect on mitochondrial transmembrane potential in Wistar Han rat liver mitochondria energized with succinate assessed as time duration of lag phase at 0.133 ug/mg of protein (reference value: 82.8 +/- 23.5 sec). It counts as functional. The essentials:
(§1)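 Isolated male Wistar rat liver mitochondria (1.5 mg protein) in 125 mM sucrose, 65 mM KCl, 5 mM KH2PO4, 2.5 mM MgCl2, 5 mM HEPES pH 7.4, 30°C, with 3 μM TPP+. Compound added for 1 min, then 10 mM succinate plus 3 μM rotenone. State 3 started with ADP (83.3 nmol/mg protein). ΔΨ read with a TPP+-selective electrode and calculated by the Kamo equation without binding correction.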

Data set [3] relates to Liver microsome. Put plainly: Effect on mitochondrial transmembrane potential in Wistar Han rat liver mitochondria energized with succinate assessed as mitochondrial transmembrane electropotential at 0.133 ug/mg of protein (reference value: 216.0 +/- 7.4 mV). In kind it is functional.
For data set [4], the system named is Liver microsome. Put plainly: Effect on mitochondrial transmembrane potential in Wistar Han rat liver mitochondria energized with succinate assessed as mitochondrial transmembrane electropotential at 0.333 ug/mg of protein (reference value: 216.0 +/- 7.4 mV). In kind it is functional.
For data set [5], the system named is Liver microsome. Put plainly: Effect on mitochondrial transmembrane potential in Wistar Han rat liver mitochondria energized with succinate assessed as time duration of lag phase at 0.667 ug/mg of protein (reference value: 82.8 +/- 23.5 sec). It counts as functional. The essentials:
as §1

The subject of data set [6] is Liver microsome. Kind of data set: Effect on mitochondrial transmembrane potential in Wistar Han rat liver mitochondria energized with succinate assessed as time duration of lag phase at 1.333 ug/mg of protein (reference value: 82.8 +/- 23.5 sec). In kind it is functional. Summed up: as §1
Data set [7] relates to Liver microsome. Put plainly: Effect on mitochondrial transmembrane potential in Wistar Han rat liver mitochondria energized with succinate assessed as ADP depolarization at 0.333 ug/mg of protein (reference value: 34.7 +/- 1.4 mV). In kind it is functional.
In data set [8] the test system is Liver microsome. Kind of data set: Effect on mitochondrial transmembrane potential in Wistar Han rat liver mitochondria energized with succinate assessed as time duration of lag phase at 1.333 ug/mg of protein (reference value: 33.0 +/- 4.6 sec). It counts as functional. The essentials:
as §1

Data set [9] relates to BJ. Put plainly: Induction of apoptosis in human BJ cells assessed as distribution of mitochondrial polarization and morphology at 0.25 ug/ml after 6 hrs by confocal microscopy. It counts as cell-based. The essentials:
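Cells were seeded on glass coverslips and left to attach for 24 h. They were then exposed to vehicle or 0.25 μg/ml compound for 6 h. For the last 30 min they were loaded with 100 nM TMRM in saline buffer with 15 mM glucose, and the probe was kept present during imaging. Mitochondrial polarization and morphology were imaged by fluorescence microscopy, and the TMRM fluorescence standard deviation was quantified. Four independent preparations, mean ± SEM.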

The test system of data set [10] is Liver microsome. Kind of data set: Effect on mitochondrial transmembrane potential in Wistar Han rat liver mitochondria energized with succinate assessed as ADP depolarization at 0.667 ug/mg of protein (reference value: 25.3 +/- 2.1 mV). In kind it is functional.
For data set [11], the system named is Liver microsome. Kind of data set: Effect on mitochondrial transmembrane potential in Wistar Han rat liver mitochondria energized with succinate assessed as mitochondrial transmembrane electropotential at 1.333 ug/mg of protein (reference value: 204.2 +/- 5.6 mV). In kind it is functional. Summed up:
as §1

Data set [12] concerns Liver microsome. Kind of data set: Effect on mitochondrial transmembrane potential in Wistar Han rat liver mitochondria energized with succinate assessed as ADP depolarization at 0.133 ug/mg of protein (reference value: 25.3 +/- 2.1 mV). It counts as functional.
For data set [13], the system named is MDA-MB-231. Kind of data set: Cytotoxicity against human MDA-MB-231 cells at 0.125 to 2 ug/ml after 1 to 5 days by sulforhodamine B assay. It counts as functional, cell-based. The essentials: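 Sulforhodamine B growth assay in high-glucose DMEM with 10% FBS. Cancer cells seeded at 1×10^4 cells/ml; compound (0.125–2 μg/ml) added 24 h after seeding and left for 1, 3 or 5 days. Cells fixed, total mass stained. Expressed as % of untreated cells at the same time point. Mean ± SEM, five independent experiments.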

Data set [14] deals with Liver microsome. Kind of data set: Effect on mitochondrial transmembrane potential in Wistar Han rat liver mitochondria energized with succinate assessed as time duration of lag phase at 0.067 ug/mg of protein (reference value: 33.0 +/- 4.6 sec). In kind it is functional. Summed up:
as §1

Data set [15] concerns Liver microsome. Put plainly: Effect on mitochondrial transmembrane potential in Wistar Han rat liver mitochondria energized with succinate assessed as ADP depolarization at 0.333 ug/mg of protein (reference value: 25.3 +/- 2.1 mV). In kind it is functional.
Data set [16] concerns Liver microsome. Put plainly: Effect on mitochondrial transmembrane potential in Wistar Han rat liver mitochondria energized with succinate assessed as time duration of lag phase at 0.333 ug/mg of protein Rvb = 46.7 +/- 3.9 sec). It counts as functional. The essentials:
as §1

The test system of data set [17] is Liver microsome. Kind of data set: Effect on mitochondrial transmembrane potential in Wistar Han rat liver mitochondria energized with succinate assessed as ADP depolarization at 0.067 ug/mg of protein (reference value: 34.6 +/- 1.9 mV). In kind it is functional.
Data set [18] deals with Liver microsome. Kind of data set: Effect on mitochondrial transmembrane potential in Wistar Han rat liver mitochondria energized with succinate assessed as time duration of lag phase at 0.133 ug/mg of protein Rvb = 46.7 +/- 3.9 sec). In kind it is functional. Summed up: as §1
In data set [19] the test system is Liver microsome. Kind of data set: Effect on mitochondrial transmembrane potential in Wistar Han rat liver mitochondria energized with succinate assessed as mitochondrial transmembrane electropotential at 1.333 ug/mg of protein (reference value: 220.6 +/- 2.5 mV). It counts as functional. The essentials: as §1
Data set [20] deals with Liver microsome. Put plainly: Effect on mitochondrial transmembrane potential in Wistar Han rat liver mitochondria energized with succinate assessed as mitochondrial transmembrane electropotential at 0.06 ug/mg of protein (reference value: 220.6 +/- 2.5 mV). In kind it is functional.
The subject of data set [21] is Liver microsome. Put plainly: Effect on mitochondrial transmembrane potential in Wistar Han rat liver mitochondria energized with succinate assessed as ADP depolarization at 0.067 ug/mg of protein (reference value: 23.9 +/- 3.3 mV). In kind it is functional.
Data set [22] concerns Liver microsome. Put plainly: Effect on mitochondrial transmembrane potential in Wistar Han rat liver mitochondria energized with succinate assessed as ADP depolarization at 1.333 ug/mg of protein (reference value: 23.9 +/- 3.3 mV). It counts as functional.
Data set [23] concerns Hs-578T. Kind of data set: Cytotoxicity against human Hs578T cells at 0.125 to 2 ug/ml incubated for 6 hrs folowed by drug wash out and fresh medium addition and measured 3 days after wash out. In kind it is functional, cell-based.
The test system of data set [24] is Liver microsome. Kind of data set: Effect on mitochondrial transmembrane potential in Wistar Han rat liver mitochondria energized with succinate assessed as ADP depolarization at 0.667 ug/mg of protein (reference value: 23.9 +/- 3.3 mV). In kind it is functional.
Data set [25] concerns Liver microsome. Put plainly: Effect on mitochondrial transmembrane potential in Wistar Han rat liver mitochondria energized with succinate assessed as mitochondrial transmembrane electropotential at 0.333 ug/mg of protein (reference value: 198.0 +/- 5.6 mV). It counts as functional.
The test system of data set [26] is Liver microsome. Kind of data set: Effect on mitochondrial transmembrane potential in Wistar Han rat liver mitochondria energized with succinate assessed as time duration of lag phase at 0.067 ug/mg of protein (reference value: 40.5 +/- 4.5 sec). In kind it is functional. The essentials:
as §1

Our source for the Activity, TIME and inhibition values is ChEMBL document CHEMBL3351723, “New derivatives of lupane triterpenoids disturb breast cancer mitochondria and induce cell death” (Bioorg Med Chem, 2014).

Active and inactive are the calls of the source. The rule behind the calls is not given here.

In the case of `C=C(C)[C@@H]1CC[C@]2(COC(=O)C[n+]3ccc(N(C)C)cc3)CC[C@]3(C)[C@H](CC[C@@H]4[C@@]5(C)CC[C@H](OC(=O)C[n+]6ccc(N(C)C)cc6)C(C)(C)[C@@H]5CC[C@]43C)[C@@H]12.[Cl-].[Cl-]`, the Activity in data set [1] was determined as 29.8 mV; in data set [3], 212 mV; in [4], 208 mV; in data set [7], 29 mV. The TIME in [2] came to 0.0233 h; in data set [5] it was 0.026 h; in data set [6], 0.033 h.
Turning to `C=C(C)[C@@H]1CC[C@]2(COC(=O)CC[n+]3ccc(N(C)C)cc3)CC[C@]3(C)[C@H](CC[C@@H]4[C@@]5(C)CC[C@H](OC(=O)CC[n+]6ccc(N(C)C)cc6)C(C)(C)[C@@H]5CC[C@]43C)[C@@H]12.[Cl-].[Cl-]`, the TIME was 0.00983 h in data set [8] and 0.009 h in data set [14]. For the same compound, the Activity entry is “Non-toxic” in data set [9]; 23.1 mV in data set [10]; 199 mV in [11]; 26.2 mV in [12]; 27.1 mV in data set [15]. The inhibition result in data set [13] is “Active”.
As to `C=C(C)[C@@H]1CC[C@]2(COC(=O)C[N+](C)(C)C(C)C)CC[C@]3(C)[C@H](CC[C@@H]4[C@@]5(C)CC[C@H](OC(=O)C[N+](C)(C)C(C)C)C(C)(C)[C@@H]5CC[C@]43C)[C@@H]12.[Cl-].[Cl-]`, the TIME in data set [16] amounted to 0.0129 h; in [18] it was 0.0137 h. The values for the Activity in [17], in data set [19] and in data set [20] were 31.5 mV, 206 mV and 217 mV, respectively.
Turning to `C=C(C)[C@@H]1CC[C@]2(COC(=O)C(CC)[n+]3ccc(N(C)C)cc3)CC[C@]3(C)[C@H](CC[C@@H]4[C@@]5(C)CC[C@H](OC(=O)C(CC)[n+]6ccc(N(C)C)cc6)C(C)(C)[C@@H]5CC[C@]43C)[C@@H]12` (stereo partly specified), the Activity in [21] worked out at 22.3 mV; in data set [22], 21.8 mV; in data set [24], 23 mV; in data set [25], 193 mV. In addition, the inhibition entry in [23] is “Active”. The TIME in data set [26] was determined as 0.0123 h.
